Measured values taken from ChEMBL document CHEMBL4138246, “Natural product inspired library synthesis - Identification of 2,3-diarylbenzofuran and 2,3-dihydrobenzofuran based inhibitors of Chlamydia trachomatis” (Eur J Med Chem, 2018).

Legend:
[1] = Cytotoxicity against human HeLa 299 cells assessed as reduction in cell viability after 48 hrs by XTT assay; format: cell-based
Summary of the method: (§1)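 HeLa299 cells are seeded at 7000/well and cultured overnight in RPMI with 10% FBS and 2 mM […] at 37 °C with 5% CO2. The medium is then swapped for phenol red-free DMEM with 0.5% DMSO, with or without compound at 25 and 50, in at least three replicate wells each, for 48 h. XTT with activation reagent is read after 2.5 h at 475 minus 660 nm, blank-corrected, and expressed as % of DMSO control.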

[2] = Cytotoxicity against human HeLa 299 cells assessed as cell viability at 50 uM after 48 hrs by XTT assay relative to control; format: cell-based; details: for viability at 48 h, 50 µM: HeLa 299 cells, read-out: Activity; for Activity: 48 h, 50 µM; summary of the method: as §1
[3] = Cytotoxicity against human HeLa 299 cells assessed as cell viability at 25 uM after 48 hrs by XTT assay relative to control; format: cell-based; details: read-out: Activity; summary of the method: as §1
[4] = test system: Chlamydia trachomatis; test: Antichlamydial activity against Chlamydia trachomatis serovar L2 454/Bu infected in human HeLa 299 cells assessed as reduction in number of inclusion bodies measured after 44 to 48 hrs by DAPI staining-based HCS assay; format: functional, organism-based
Summary of the method: (§2)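 HeLa299 cells are seeded at 15,000/well, cultured overnight at 37 °C with 5% CO2 in RPMI with 10% FBS and 2 mM […], then infected with serovar L2 454/Bu at MOI about 0.3 in HBSS. At 1 h the inoculum is replaced with medium containing 0.5% DMSO and 1:1 serial dilutions of compound over eleven concentrations. After 44–48 h, cells are fixed in methanol for 5 min. Inclusions are stained with rabbit anti-Chlamydia antibody, a FITC secondary, and DAPI. Inclusions over 130 µm² are counted by automated imaging and expressed as % of DMSO-control inclusions. IC50 is from nonlinear regression of at least three independent experiments.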

[5] = Cytotoxicity against human HeLa 299 cells assessed as reduction in cell viability at 25 uM after 48 hrs by XTT assay
[6] = test system: Chlamydia trachomatis; test: Antichlamydial activity against Chlamydia trachomatis serovar A […] infected in human HeLa 299 cells assessed as reduction in number of inclusion bodies measured after 44 to 48 hrs by DAPI staining-based HCS assay; format: functional, organism-based
[7] = test system: Chlamydia trachomatis; test: Antichlamydial activity against Chlamydia trachomatis serovar L2 infected in human HeLa 299 cells assessed as reduction in number of inclusion bodies measured after 44 to 48 hrs by DAPI staining-based HCS assay; format: functional, organism-based; summary of the method: as §2
[8] = test system: Chlamydia trachomatis; test: Antichlamydial activity against Chlamydia trachomatis serovar D […] infected in human HeLa 299 cells assessed as reduction in number of inclusion bodies measured after 44 to 48 hrs by DAPI staining-based HCS assay; format: functional, organism-based

| SMILES | Activity [1] | viability at 48 h, 50 µM [2] [%] | viability at 48 h, 25 µM [3] [%] | IC50 ([4]; read-out: IC50) [µM] | IC50 ([4]; read-out: pIC50 (converted)) [µM] | Activity [5] | IC50 [6] [µM] | IC50 [7] [µM] | IC50 [8] [µM] | Activity [2] [%] |
| --- | --- | --- | --- | --- | --- | --- | --- | --- | --- | --- |
| Oc1ccc(-c2oc3cc(O)ccc3c2-c2ccc(F)cc2)cc1 | Dose-dependent effect | 42 | 105 |  |  |  |  |  |  |  |
| Oc1ccc(-c2oc3ccccc3c2-c2cccnc2)cc1 | Dose-dependent effect | 61 | 79 |  |  |  |  |  |  |  |
| COc1ccc(-c2oc3ccccc3c2-c2ccc(OC)cc2)cc1 |  | 94 | 92 | 11.6 | 11.6 |  |  |  |  |  |
| Oc1ccc(-c2oc3ccccc3c2-c2cccc(F)c2)cc1 |  | < 70 |  |  |  | Toxic |  |  |  |  |
| COc1ccc(-c2oc3ccc(F)cc3c2-c2ccc(OC)cc2)cc1 |  | 99 | 82 | 15.2 | 15.2 |  |  |  |  |  |
| COc1ccc(-c2oc3ccccc3c2-c2ccnc(F)c2)cc1 |  | 97 | 84 | 2 | 2.04 |  | 1.6 | 0.965 | 2.04 |  |
| Oc1ccc(-c2oc3ccc(F)cc3c2-c2ccc(O)cc2)cc1 |  | < 70 |  |  |  | Toxic |  |  |  |  |
| COc1ccc(-c2oc3cc(OC)ccc3c2-c2ccnc(F)c2)cc1 |  | 93 | 68 | 2.7 | 2.73 |  | 1.34 | 1.81 | 2.19 |  |
| Oc1ccc(-c2oc3ccc(F)cc3c2-c2ccnc(F)c2)cc1 | Dose-dependent effect | 53 | 107 |  |  |  |  |  |  |  |
| COc1cccc(-c2oc3ccc(F)cc3c2-c2ccc3c(c2)OCO3)c1 |  | < 70 |  |  |  | Toxic |  |  |  |  |
| COc1ccc(-c2oc3ccccc3c2-c2cccnc2)cc1 |  | 103 | 82 | 2.4 | 2.44 |  | 2.63 | 1 | 2.44 |  |
| Oc1ccc(-c2oc3ccccc3c2-c2ccnc(F)c2)cc1 | Dose-dependent effect | 52 | 90 |  |  |  |  |  |  |  |
| COc1ccc(-c2oc3ccccc3c2-c2cccc(F)c2)cc1 |  | 84 | 79 | 22.1 | 22.1 |  |  |  |  |  |
| COc1ccc(-c2oc3cc(OC)ccc3c2-c2ccc(F)cc2)cc1 |  | < 70 |  |  |  | Toxic |  |  |  |  |
| Oc1ccc(-c2oc3ccccc3c2-c2ccc(O)cc2)cc1 | Dose-dependent effect | 32 | 74 |  |  |  |  |  |  |  |
| COc1ccc(-c2oc3cc(OC)ccc3c2-c2ccc(C(F)(F)F)cc2)cc1 | Dose-dependent effect | 45 | 84 |  |  |  |  |  |  |  |
| COc1ccc(-c2oc3cc(OC)ccc3c2-c2ccc(OC)cc2)cc1 |  | 100 | 106 | 12.8 | 12.8 |  |  |  |  |  |
| c1ccc(COc2ccc(-c3oc4ccccc4c3-c3cccnc3)cc2)cc1 |  | 82 | 76 | 15 | 15 |  |  |  |  |  |

| SMILES | Activity [1] | viability at 48 h, 50 µM [2] [%] | viability at 48 h, 25 µM [3] [%] | IC50 ([4]; read-out: IC50) [µM] | IC50 ([4]; read-out: pIC50 (converted)) [µM] | Activity [5] | IC50 [6] [µM] | IC50 [7] [µM] | IC50 [8] [µM] | Activity [2] [%] |
| --- | --- | --- | --- | --- | --- | --- | --- | --- | --- | --- |
| Oc1ccc(-c2oc3cc(O)ccc3c2-c2ccnc(F)c2)cc1 |  | < 70 |  |  |  | Toxic |  |  |  |  |
| COc1ccc(-c2oc3cc(OC)ccc3c2-c2ccc(F)c(F)c2)cc1 |  | 101 | 96 | 27 | 27 |  |  |  |  |  |
| COc1ccc(-c2oc3ccc(F)cc3c2-c2ccnc(F)c2)cc1 |  | 103 | 90 | 4.2 | 4.21 |  | 1.84 | 4.73 | 5.04 |  |
| COc1ccc(-c2oc3ccccc3c2-c2ccc(F)c(F)c2)cc1 |  | 96 | 90 | 8.7 | 8.73 |  |  |  |  |  |
| COc1cccc(C2Oc3ccc(F)cc3C2c2ccc3c(c2)OCO3)c1 (racemic) |  | 103 | 88 | 25.8 | 25.8 |  |  |  |  |  |
| c1ccc(C2Oc3ccccc3C2c2ccccc2)cc1 (racemic) |  | 88 | 72 | 25.4 | 25.4 |  |  |  |  |  |
| COc1ccc(C2c3ccc(OC)cc3OC2c2ccccc2)cc1 (racemic) |  | < 70 |  |  |  | Toxic |  |  |  |  |
| COc1cccc(C2Oc3cc(OC)ccc3C2c2ccc(F)c(F)c2)c1 (racemic) |  | 95 | 93 | 1 | 0.998 |  | 0.079 | 0.581 | 0.7 |  |
| N#Cc1cccc(C2c3ccccc3OC2c2ccccc2)c1 (racemic) |  | 96 | 90 | 25 | 25 |  |  |  |  |  |
| Fc1cccc(C2c3cc(F)ccc3OC2c2ccccc2)c1 (racemic) |  | 84 | 83 | 24.9 | 24.9 |  |  |  |  |  |
| COc1cccc(C2Oc3ccc(F)cc3C2c2ccc(F)c(F)c2)c1 (racemic) |  | 118 | 80 | 19.8 | 19.9 |  |  |  |  |  |
| COc1ccc(C2c3ccc(OC)cc3OC2c2cccc(OC)c2)cc1 (racemic) |  | 90 | 76 | 10.6 | 10.6 |  |  |  |  |  |
| Fc1ccc(C2c3ccccc3OC2c2ccccc2)cc1F (racemic) |  | 87 | 75 | 27.2 | 27.2 |  |  |  |  |  |
| COc1ccc2c(c1)OC(c1ccccc1)C2c1ccc(F)c(F)c1 (racemic; 38) |  |  | 84 | 23.4 | 23.4 |  |  |  |  | 102 |
| COc1ccc2c(c1)OC(c1ccccc1)C2c1ccc(F)c(F)c1 (racemic; 39) |  |  |  |  |  | Toxic |  |  |  | < 70 |
| CC[C@H]1OC(=O)[C@H](C)[C@@H](O[C@H]2C[C@@](C)(OC)[C@@H](O)[C@H](C)O2)[C@H](C)[C@@H](O[C@@H]2O[C@H](C)C[C@H](N(C)C)[C@H]2O)[C@](C)(O)C[C@@H](C)CN(C)[C@H](C)[C@@H](O)[C@]1(C)O [AZITHROMYCIN] |  |  |  |  |  |  |  | 0.727 |  |  |
| CC1COc2c(N3CCN(C)CC3)c(F)cc3c(=O)c(C(=O)O)cn1c23 (centres undefined) [OFLOXACIN] |  |  |  |  |  |  |  | 0.666 |  |  |
